The values below come from paper PMC4165341 (ACS nano, 2011).

The target in assay [1] is T1, mOR174-9 (mOR-EG), His-tagged, nanotube device (Mus musculus, UniProt Q920P2).
T1 sequence (Q920P2 1-313): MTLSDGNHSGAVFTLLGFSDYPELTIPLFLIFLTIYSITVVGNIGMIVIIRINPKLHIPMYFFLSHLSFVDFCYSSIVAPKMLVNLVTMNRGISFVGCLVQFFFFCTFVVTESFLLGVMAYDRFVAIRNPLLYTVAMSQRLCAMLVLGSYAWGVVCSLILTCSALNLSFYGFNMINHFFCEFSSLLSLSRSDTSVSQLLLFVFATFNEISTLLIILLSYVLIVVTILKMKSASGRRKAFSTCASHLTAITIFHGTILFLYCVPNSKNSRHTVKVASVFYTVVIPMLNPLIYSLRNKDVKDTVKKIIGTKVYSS
The experiment in a line: carbon nanotube transistor current change. As to conditions: digitonin micelle device; eugenol vapor in N2, 50% RH (2 ppm in Figure 2). In kind it is binding. Put shortly: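 Receptor solubilised from crude plasma membranes in 6.76 mM digitonin, captured on Ni-magnetic beads (1 h, 4 °C), eluted in 4.88 mM digitonin/acetate pH 4.0, readjusted to pH 8.0, used immediately. Back-gated nanotube transistors (on/off >1000) treated with 11.3 mM NTA-NH2 (2 h), then 11.3 mM NiCl2; receptor deposited 30 min, room temperature. Current recorded under computer-controlled humidity, temperature and vapor flow.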

Assay [2] concerns the target T2, mOR256-17, His-tagged, nanotube device (Mus musculus, UniProt P23275).
T2 sequence (P23275 1-312): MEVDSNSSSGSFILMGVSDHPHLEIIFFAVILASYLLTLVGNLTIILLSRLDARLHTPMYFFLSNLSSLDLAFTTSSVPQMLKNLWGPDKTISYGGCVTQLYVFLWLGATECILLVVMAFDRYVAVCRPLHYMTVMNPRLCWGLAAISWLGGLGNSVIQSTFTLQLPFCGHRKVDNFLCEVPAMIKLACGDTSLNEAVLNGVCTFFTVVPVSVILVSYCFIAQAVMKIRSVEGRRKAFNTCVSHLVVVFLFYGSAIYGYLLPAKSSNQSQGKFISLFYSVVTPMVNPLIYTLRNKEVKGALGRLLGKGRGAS
The experiment in a line: carbon nanotube transistor current change. In kind it is binding. As to conditions: odorant vapor in N2, 50% RH, concentration not given.

`C=CCc1ccc(O)c(OC)c1` [eugenol]: in assay [1], the “mOR 174-9 / micelle nanotube” value was “+20.9±4.6%”. For the same compound, the “mOR 256-17 / nanodisc nanotube” value in assay [2] is on record as “+33.6±8.3%”.
